Legend:
[1] = system: A549; experiment: Induction of apoptosis in human A549 cells assessed as necrotic cells at 4 uM after 24 hrs by Annexin V/propidium iodide staining-based flow cytometric analysis (reference value: 1.1%); type: functional
[2] = AUC (0 to 24 hrs) in C57BL/6 mouse plasma at 40 mg/kg, po administered via gavage by LC-MS/MS analysis; type: ADME, organism-based; parameters: time < 24 hr, dose 40 mg/kg, route oral; settings: in vivo
[3] = system: A549; experiment: Induction of apoptosis in human A549 cells assessed as necrotic cells at 4 uM after 24 hrs in presence of paclitaxel by Annexin V/propidium iodide staining-based flow cytometric analysis (reference value: 1.1%); type: functional
[4] = system: Lewis lung carcinoma cell line; experiment: Induction of apoptosis in mouse LL/2 cells assessed as viable cells at 4 uM after 24 hrs in presence of paclitaxel by Annexin V/propidium iodide staining-based flow cytometric analysis (reference value: 82.3%); type: functional
[5] = system: Lewis lung carcinoma cell line; experiment: Induction of apoptosis in mouse LL/2 cells assessed as necrotic cells at 4 uM after 24 hrs by Annexin V/propidium iodide staining-based flow cytometric analysis (reference value: 7.3%); type: functional
[6] = target: T1, Histone deacetylase 8 (Homo sapiens, UniProt Q9BY41); experiment: Inhibition of human full-length recombinant HDAC8 expressed in baculovirus infected Sf9 insect cells using fluorogenic peptide RHKAcKAc as substrate after 2 hrs
T1 sequence (Q9BY41 whole entry): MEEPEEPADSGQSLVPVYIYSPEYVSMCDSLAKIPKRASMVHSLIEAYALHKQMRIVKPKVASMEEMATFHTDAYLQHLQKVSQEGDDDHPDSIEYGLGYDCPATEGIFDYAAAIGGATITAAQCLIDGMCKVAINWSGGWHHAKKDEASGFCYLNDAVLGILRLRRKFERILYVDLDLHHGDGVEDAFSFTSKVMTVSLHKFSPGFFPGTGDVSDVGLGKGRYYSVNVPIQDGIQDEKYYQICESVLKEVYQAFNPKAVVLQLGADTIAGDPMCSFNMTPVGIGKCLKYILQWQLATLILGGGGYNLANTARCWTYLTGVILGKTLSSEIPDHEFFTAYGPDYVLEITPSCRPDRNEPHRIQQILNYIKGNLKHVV

[7] = system: Lewis lung carcinoma cell line; experiment: Cytotoxicity against mouse LL/2 cells at 4 uM after 72 hrs in presence of paclitaxel by MTT assay relative to control; type: functional
In short: (§1)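 Mouse LL/2 cells treated with inhibitor alone or combined with paclitaxel for 3 days. Viability measured by MTT assay relative to untreated control.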

[8] = AUC (0 to 24 hrs) in C57BL/6 mouse liver at 40 mg/kg, po administered via gavage by LC-MS/MS analysis; type: ADME, organism-based; parameters: dose 40 mg/kg, time < 24 hr, route oral; settings: in vivo
[9] = Drug uptake in C57BL/6 mouse kidney at 40 mg/kg, po administered via gavage co-administered with paclitaxel at 10 mg/kg, ip by LC-MS/MS analysis; type: ADME, organism-based; settings: in vivo
[10] = system: A549; experiment: Induction of apoptosis in human A549 cells assessed as viable cells at 4 uM after 24 hrs in presence of paclitaxel by Annexin V/propidium iodide staining-based flow cytometric analysis (reference value: 96.2%); type: functional
[11] = system: Lewis lung carcinoma cell line; experiment: Induction of apoptosis in mouse LL/2 cells assessed as late apoptotic cells at 4 uM after 24 hrs in presence of paclitaxel by Annexin V/propidium iodide staining-based flow cytometric analysis (reference value: 8.7%); type: functional
[12] = Ratio of compound AUC (0 to 24 hrs) to ACY-1215 AUC (0 to 24 hrs) in C57BL/6 mouse lung at 40 mg/kg, po administered via gavage by LC-MS/MS analysis; type: ADME, organism-based; settings: in vivo
[13] = system: Lewis lung carcinoma cell line; experiment: Induction of apoptosis in mouse LL/2 cells assessed as necrotic cells at 4 uM after 24 hrs in presence of paclitaxel by Annexin V/propidium iodide staining-based flow cytometric analysis (reference value: 7.3%); type: functional
[14] = AUC (0 to 24 hrs) in C57BL/6 mouse kidney at 40 mg/kg, po administered via gavage by LC-MS/MS analysis; type: ADME, organism-based; parameters: time < 24 hr, dose 40 mg/kg, route oral; settings: in vivo
[15] = Drug metabolism in C57BL/6 mouse liver assessed as hydrolysis metabolite formation at 40 mg/kg, po administered via gavage by LC-MS/MS analysis; type: ADME, organism-based; settings: in vivo
[16] = Drug metabolism in C57BL/6 mouse kidney assessed as hydrolysis metabolite formation at 40 mg/kg, po administered via gavage by LC-MS/MS analysis; type: ADME, organism-based; settings: in vivo
[17] = Drug metabolism in C57BL/6 mouse lung assessed as hydrolysis metabolite formation at 40 mg/kg, po administered via gavage by LC-MS/MS analysis; type: ADME, organism-based; settings: in vivo
[18] = Ratio of compound AUC (0 to 24 hrs) to ACY-1215 AUC (0 to 24 hrs) in C57BL/6 mouse liver at 40 mg/kg, po administered via gavage by LC-MS/MS analysis; type: ADME, organism-based; settings: in vivo
[19] = Ratio of drug uptake in C57BL/6 mouse lung at 40 mg/kg, po administered via gavage co-administered with paclitaxel at 10 mg/kg, ip by LC-MS/MS analysis to drug uptake in C57BL/6 mouse lung at 40 mg/kg, po administered via gavage by LC-MS/MS analysis; type: ADME, organism-based; settings: in vivo
[20] = system: Lewis lung carcinoma cell line; experiment: Induction of apoptosis in mouse LL/2 cells assessed as early apoptotic cells at 4 uM after 24 hrs by Annexin V/propidium iodide staining-based flow cytometric analysis (reference value: 1.8%); type: functional
[21] = system: Lewis lung carcinoma cell line; experiment: Cytotoxicity against mouse LL/2 cells after 72 hrs by MTT assay; type: functional, cell-based
[22] = Ratio of AUC (0 to 24 hrs) in lung to plasma of C57BL/6 mouse at 40 mg/kg, po administered via gavage by LC-MS/MS analysis; type: ADME, organism-based; settings: read-out: Ratio AUC
[23] = system: A549; experiment: Cytotoxicity against human A549 cells after 72 hrs by MTT assay; type: functional, cell-based; settings: A549, 72 h
In short: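 Human A549 lung cancer cells exposed to serial dilutions of inhibitor at 37 °C for 72 h. Cytotoxicity expressed as IC50.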

[24] = Drug metabolism in C57BL/6 mouse liver assessed as hydroxylated metabolite formation at 40 mg/kg, po administered via gavage by LC-MS/MS analysis; type: ADME, organism-based; settings: in vivo
[25] = Drug metabolism in C57BL/6 mouse plasma assessed as hydrolysis metabolite formation at 40 mg/kg, po administered via gavage by LC-MS/MS analysis; type: ADME, organism-based; settings: in vivo
[26] = system: A549; experiment: Induction of apoptosis in human A549 cells assessed as viable cells at 4 uM after 24 hrs by Annexin V/propidium iodide staining-based flow cytometric analysis (reference value: 96.2%); type: functional
[27] = system: A549; experiment: Induction of apoptosis in human A549 cells assessed as early apoptotic cells at 4 uM after 24 hrs by Annexin V/propidium iodide staining-based flow cytometric analysis (reference value: 1.2%); type: functional
[28] = system: A549; experiment: Induction of apoptosis in human A549 cells assessed as early apoptotic cells at 4 uM after 24 hrs in presence of paclitaxel by Annexin V/propidium iodide staining-based flow cytometric analysis (reference value: 1.2%); type: functional
[29] = system: Lewis lung carcinoma cell line; experiment: Cytotoxicity against mouse LL/2 cells at 4 uM after 72 hrs by MTT assay relative to control; type: functional; in short: as §1
[30] = Drug uptake in C57BL/6 mouse kidney at 40 mg/kg, po administered via gavage by LC-MS/MS analysis; type: ADME, organism-based; settings: in vivo

AUC [2]: 71 ng·h/g
IC50 [6]: 0.309 µM
AUC [8]: 6395 ng·h/g
Drug uptake [9]: 392 ng/g
Ratio AUC [12]: 2.1
AUC [14]: 1903 ng·h/g
Drug metabolism [15]: Metabolite_Detected
Drug metabolism [16]: Metabolite_Detected
Drug metabolism [17]: Metabolite_Detected
Ratio AUC [18]: 4.4
Ratio [19]: 1.6
Kp [22]: 18.8
Drug metabolism [24]: Metabolite_Notdetected
Drug metabolism [25]: Metabolite_Detected
Drug uptake [30]: 130 ng/g
Structure (SMILES): O=C(NO)c1ccc(Cn2c(=O)n(CCc3ccccc3)c(=O)c3ccccc32)cc1
Activity [1]: 0.7%
Activity [3]: 0.5%
Activity [4]: 64.8%
Activity [5]: 2.3%
Activity [7]: 80 - 90%
Activity [10]: 92.7%
Activity [11]: 21.2%
Activity [13]: 5.3%
Activity [20]: 1.5%
IC50 [21]: 7.87 µM
IC50 [23]: 7.87 µM
Activity [26]: 97.4%
Activity [27]: 1.3%
Activity [28]: 5.4%
Activity [29]: 10%
